Compounds with a hit are over-represented: about 4.6% of the library has one in this group of screens.
OX1R antag-1 = blocks the human orexin 1 receptor; hit rate 0.43% among 330,000; inhibition, % at 5 µM; O43613; CHO/OX1R cells, Fluo-8 calcium fluorescence, orexin A;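 active = inhibition above its plate's threshold, mean inhibition of all tested compounds on the plate plus 3 SD, cut at about 37% in these data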;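 note: 0% = orexin A challenge wells and 100% = SB-334867-A antagonist wells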
Target sequence (O43613 whole entry, looked up): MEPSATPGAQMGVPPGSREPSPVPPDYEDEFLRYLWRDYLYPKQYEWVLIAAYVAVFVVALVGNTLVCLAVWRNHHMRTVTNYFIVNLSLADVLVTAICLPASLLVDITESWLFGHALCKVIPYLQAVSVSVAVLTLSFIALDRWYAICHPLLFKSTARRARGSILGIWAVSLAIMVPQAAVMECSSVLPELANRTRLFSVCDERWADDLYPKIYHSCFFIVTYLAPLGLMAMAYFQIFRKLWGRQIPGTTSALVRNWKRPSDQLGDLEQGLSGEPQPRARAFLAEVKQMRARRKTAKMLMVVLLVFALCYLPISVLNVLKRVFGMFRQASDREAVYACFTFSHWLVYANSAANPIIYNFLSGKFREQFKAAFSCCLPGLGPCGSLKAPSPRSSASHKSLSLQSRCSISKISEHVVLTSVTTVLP
GPR7 antag = antagonists of human GPR7 (neuropeptides B/W receptor 1); P48145; GPR7-expressing cells, fluorescence antagonist assay; inhibition, % at 4.4 µM; hit rate 1.1% among 290,000; AID 1861; in the data active = inhibition above about 16%, passing the limit was not always enough;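 note: cells stimulated with the agonist NPW; 0% = agonist with vehicle and 100% = vehicle without agonist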
TAAR1 antagonist = human TAAR1 antagonism. CHO RD-HGA16 TAAR1, Fluo-8 calcium fluorescence, antagonist. hit rate 1.5% among 360,000. AID 624466. inhibition, % at 3 µM;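 active = inhibition above a per-plate cutoff, the mean inhibition of test compounds on that plate plus 3 SD, cut at about 49% in these data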;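 note: 0% = DMSO plus EC80 beta-PEA response and 100% = DMSO alone without agonist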
Target sequence (Q96RJ0 whole entry, looked up): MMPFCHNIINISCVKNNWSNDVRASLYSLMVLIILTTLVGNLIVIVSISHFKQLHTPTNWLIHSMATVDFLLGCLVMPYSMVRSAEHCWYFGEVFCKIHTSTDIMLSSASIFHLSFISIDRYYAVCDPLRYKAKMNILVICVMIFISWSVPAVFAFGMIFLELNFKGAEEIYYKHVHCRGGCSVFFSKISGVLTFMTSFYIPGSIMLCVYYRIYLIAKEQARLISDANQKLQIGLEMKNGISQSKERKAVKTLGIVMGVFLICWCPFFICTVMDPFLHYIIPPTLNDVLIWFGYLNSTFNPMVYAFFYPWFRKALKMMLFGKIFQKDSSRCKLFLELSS
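Assay system: CHO-derived RD-HGA16 cells stably expressing human TAAR1 plus Gα16. Timing: 140 s kinetic read after compound, 140 s after agonist. Technique: kinetic Fluo-8 calcium fluorescence measurement. Measure: % inhibition of agonist calcium response.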
OX1R antag-2 = blocks the human orexin 1 receptor. hit rate 1.8% among 330,000. inhibition, % at 6.6 µM. OX1R-expressing cells, FRET antagonist read-out. O43613; in the data active = inhibition mostly above about 38%, no sharp cut-off; inactive = mostly below about 40%;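 note: 0% = agonist challenge alone and 100% = reference antagonist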
TAAR1 agonist = agonists of human TAAR1; hit rate 0.99% among 360,000; CHO RD-HGA16 TAAR1, Fluo-8 calcium fluorescence; vehicle wells 0%, saturating PEA agonist 100%; Q96RJ0; activation, % at 3 µM;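 active = activation above the mean activation of all test compounds in the run plus 3 SD, cut at about 38% in these data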
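Test system: RD-HGA16 (CHO) cells co-expressing Gα16 and hTAAR1 | Doses: Single dose, 3 µM | Schedule: 17-24 h seeding, 75 min 37 °C dye, 30 min RT | Evaluation: % activation from peak over basal fluorescence ratio, DMSO-to-PEA scaled | Technique: Kinetic Fluo-8 calcium fluorescence | Benchmarks: Low control DMSO, high control PEA (EC100)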
CHO parental Ca = counter-screen for OX1R antagonists: effect in parental CHO cells; parental CHO-K1, ATP-induced calcium, Fluo-8 fluorescence; inhibition, % at 5.6 µM; hit rate 0.63% among 330,000; AID 463079;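 active = inhibition above that plate's mean sample inhibition plus 3 SD, cut at about 26% in these data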;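 note: 0% = ATP-challenged DMSO wells and 100% = DMSO wells without ATP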
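Assay system: untransfected parental CHO cell line. Also added: ATP agonist challenge. Dosing: one dose, 5.6 µM nominal. Measured by: Fluo-8 fluorescence. Read-out: % inhibition. Benchmarks: ATP wells versus no-ATP DMSO wells. Repeats: no replicates.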
TAAR1 ag conf = human TAAR1 agonism, confirmed; shares compounds with TAAR1 agonist; CHO RD-HGA16 TAAR1, Fluo-8 calcium fluorescence; scaled: DMSO 0%, maximal phenethylamine 100%; activation, % at 3 µM; hit rate 82% among 2,400; AID 651783;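 active = activation above a cutoff set at the run's mean compound activation plus 3 SD, cut at about 39% in these data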
Ga16 nonsel ag = nonselective agonist in parental cells, TAAR1 agonist counter-screen; shares compounds with TAAR1 agonist; CHO-Ga16 parental, Fluo-8 calcium fluorescence; normalized to maximal ATP response, DMSO zero; activation, % at 3 µM; hit rate 50% among 2,400; AID 651787;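 active = activation above the run cutoff, the mean activation over all tested wells plus 3 SD, cut at about 12% in these data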;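 note: 0% = DMSO wells and 100% = maximal ATP response on the peak over basal ratio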
TAAR1 desensitize = TAAR1 response desensitization, agonist counter-screen | shares compounds with TAAR1 agonist | CHO RD-HGA16 hTAAR1, Fluo-8 calcium, beta-PEA response inhibition | inhibition, % at 3 µM | hit rate 46% among 2,400 | AID 651951;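 active = inhibition above the run cutoff, the mean inhibition of all test compounds plus 3 SD, cut at about 49% in these data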;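 note: beta-PEA stimulus applied at its EC80; loss of beta-PEA calcium signal after compound pretreatment read as receptor desensitization; 0% = DMSO with beta-PEA at EC80 and 100% = DMSO alone without agonist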
Ga16 antag count = nonselective Ga16 antagonist in TAAR1 agonist counter-screen; shares compounds with TAAR1 agonist; CHO-Ga16 ATP-induced calcium, Fluo-8 fluorescence; inhibition, % at 3 µM; hit rate 39% among 2,400; AID 651952;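 active = inhibition above the plate's mean compound inhibition plus 3 SD, computed per plate, cut at about 22% in these data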;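 note: 0% = EC80 ATP with DMSO and 100% = DMSO wells without ATP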
Active calls of the source: *.

`O=C(C1CC1)N1CCc2cc(S(=O)(=O)NCc3ccccc3)ccc21` gave OX1R antag-1 -15.9, GPR7 antag -8.7, TAAR1 antagonist 36.9, OX1R antag-2 17.8, TAAR1 agonist 67.7*, CHO parental Ca 4.2, TAAR1 ag conf 5.4, Ga16 nonsel ag 8.2, TAAR1 desensitize 15.3 and Ga16 antag count 18.2.
CCN(CC)C(=O)Oc1nnc(SC(C)C)n1-c1ccc(Cl)c(Cl)c1 was read as OX1R antag-1 -37.8, GPR7 antag -13.5, TAAR1 antagonist 4.6, OX1R antag-2 7.6, TAAR1 agonist 44.9*, CHO parental Ca -21.3, TAAR1 ag conf 21.4, Ga16 nonsel ag 13.9*, TAAR1 desensitize 1.9 and Ga16 antag count 2.2.
`Cc1ccccc1NC(=O)CN1CCc2ccccc2C1` gave OX1R antag-1 10.4, GPR7 antag -5.8, TAAR1 antagonist -20.1, OX1R antag-2 11.5, TAAR1 agonist 15.6 and CHO parental Ca 4.0.
For CCC(c1nnnn1-c1ccc2c(c1)OCCO2)N1CCc2ccccc2C1 (centres undefined) the results were TAAR1 antagonist -2.2 and TAAR1 agonist -0.7.
Screening COc1cc(C(=O)CCN2CCC(c3ccccc3)C2)cc(OC)c1OC (centres undefined) returned OX1R antag-1 -34.3, GPR7 antag 3.8, TAAR1 antagonist 85.8*, OX1R antag-2 11.4, TAAR1 agonist 92.2*, CHO parental Ca -17.2, TAAR1 ag conf 105.2*, Ga16 nonsel ag 0.2, TAAR1 desensitize 95.6* and Ga16 antag count 5.1.
CC(C)c1ccc(/C=C/C(=O)NC(=S)NN2CCOCC2)cc1 was read as GPR7 antag -9.2, TAAR1 antagonist -13.6 and TAAR1 agonist 3.2.
Screening CCc1c(C(=O)NCCc2cccc(C)c2)[nH]c(C)c1C(C)=O returned OX1R antag-1 -19.5, GPR7 antag 10.0, TAAR1 antagonist 26.1, OX1R antag-2 10.4, TAAR1 agonist 68.2*, CHO parental Ca -11.4, TAAR1 ag conf 53.1*, Ga16 nonsel ag 9.1, TAAR1 desensitize 25.8 and Ga16 antag count 24.3*.
Cc1[nH]c2ccccc2c1CN1CCc2ccccc2C1 was read as OX1R antag-1 2.8, GPR7 antag -5.7, OX1R antag-2 6.0, CHO parental Ca -6.1, Ga16 nonsel ag 3.8 and Ga16 antag count 5.6.
For Cc1ccc(C(=O)NNC(=S)NC(=O)c2ccccc2)cc1 the results were OX1R antag-1 57.2*, TAAR1 antagonist 106.5*, OX1R antag-2 19.7, TAAR1 agonist 166.5*, CHO parental Ca 33.6*, TAAR1 ag conf 136.3*, Ga16 nonsel ag 92.2*, TAAR1 desensitize 92.7* and Ga16 antag count 79.0*.
For CCCCOc1ccc(C(=O)Nc2ccc(N3CCN(C)CC3)cc2)cc1 the results were OX1R antag-1 -5.2, GPR7 antag -4.4, TAAR1 antagonist 23.4, OX1R antag-2 23.1, TAAR1 agonist 47.9*, CHO parental Ca -11.0, TAAR1 ag conf 68.0*, Ga16 nonsel ag 2.8, TAAR1 desensitize 68.2* and Ga16 antag count 17.8.
`O=C(Cn1cnc([N+](=O)[O-])c1)NCc1ccc(F)cc1` gave OX1R antag-1 -9.4, GPR7 antag 1.1, TAAR1 antagonist -1.6, OX1R antag-2 18.2, TAAR1 agonist 1.7 and CHO parental Ca -7.0.
For O=C(O)c1cccc(-n2sc3ccccc3c2=O)c1 the results were OX1R antag-1 -13.9, TAAR1 antagonist -10.0, OX1R antag-2 -6.9, TAAR1 agonist 14.6 and CHO parental Ca -5.9.
Screening O=C(N/N=C/c1ccc(OCc2ccc(F)cc2)cc1)c1ccccc1 returned OX1R antag-1 -0.1, GPR7 antag -1.8, TAAR1 antagonist 4.7, OX1R antag-2 26.3, TAAR1 agonist 43.5*, CHO parental Ca 3.5, TAAR1 ag conf 17.9, Ga16 nonsel ag 2.5, TAAR1 desensitize -0.5 and Ga16 antag count 0.4.
Screening C/C(=N\NC(=O)c1nnn(-c2nonc2N)c1-c1cccs1)c1ccc(C)cc1 returned OX1R antag-1 -7.4, GPR7 antag -15.9, TAAR1 antagonist 10.0, OX1R antag-2 7.1, TAAR1 agonist 103.5*, CHO parental Ca -8.9, TAAR1 ag conf 104.0*, Ga16 nonsel ag 71.6*, TAAR1 desensitize 15.9 and Ga16 antag count 6.0.
Screening CCOC(=O)c1ccc(NC(=O)N2CCc3ccccc3C2)cc1 returned OX1R antag-1 -7.8, GPR7 antag -6.0, TAAR1 antagonist 9.1, OX1R antag-2 29.9, TAAR1 agonist 63.4*, CHO parental Ca -1.6, TAAR1 ag conf 47.8*, Ga16 nonsel ag 12.4*, TAAR1 desensitize 49.0* and Ga16 antag count 24.4*.
O=c1[nH]ncc(N/N=C/c2ccccc2)c1Cl was read as OX1R antag-1 -10.3, GPR7 antag -4.5, TAAR1 antagonist 78.2*, OX1R antag-2 12.8, TAAR1 agonist 64.0*, CHO parental Ca -3.1, TAAR1 ag conf 91.9*, Ga16 nonsel ag 2.4, TAAR1 desensitize 92.8* and Ga16 antag count -3.0.
COc1ccc(/C(C)=N/NC(=O)c2nnn(-c3nonc3N)c2-c2cccs2)cc1 was read as OX1R antag-1 -10.3, GPR7 antag -24.9, TAAR1 antagonist -5.2, OX1R antag-2 3.1, TAAR1 agonist 45.7*, CHO parental Ca 0.5, TAAR1 ag conf 80.6*, Ga16 nonsel ag 55.1*, TAAR1 desensitize 7.3 and Ga16 antag count -1.6.
COc1ccc(C(=O)NCC2OCCc3ccccc32)c(O)c1 (centres undefined) was read as OX1R antag-1 -10.9, GPR7 antag 9.7, TAAR1 antagonist 6.8, OX1R antag-2 21.6, TAAR1 agonist 5.7 and CHO parental Ca 6.0.
`CC(C)(C)N=C1NC(=NC(C)(C)C)c2ccccc21` gave OX1R antag-1 -6.8, GPR7 antag -4.8, TAAR1 antagonist 9.8, OX1R antag-2 11.1, TAAR1 agonist 8.1 and CHO parental Ca -17.0.
`O=C(NNC(=S)NC(=O)c1ccccc1Cl)c1cccc([N+](=O)[O-])c1` gave OX1R antag-1 10.8, GPR7 antag -7.2, TAAR1 antagonist 34.5, OX1R antag-2 6.0, TAAR1 agonist 92.4*, CHO parental Ca -0.2, TAAR1 ag conf 56.6*, Ga16 nonsel ag 43.0*, TAAR1 desensitize 21.7 and Ga16 antag count 21.8*.
